pKi: −log10 of the molar value.
Experiments:
Mu-type opioid receptor [1] = biological target: T1, Mu-type opioid receptor (Homo sapiens, UniProt P35372); test: Displacement of [3H]DPN from recombinant human mu opioid receptor expressed in CHOK1 cell membranes
Outline: (§1)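 Competition binding with the radioligand [3H]-DPN on membranes from CHO-K1 cells stably transfected with human recombinant μ or δ opioid receptor or guinea pig κ opioid receptor. Affinity is reported as pKi.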

[2] = (§2) Half life in rat liver microsomes; type: ADME, microsome; details: liver microsomes
[3] = biological target: Kappa-type opioid receptor (Cavia porcellus, UniProt P41144); test: Displacement of [3H]DPN from guinea pig kappa opioid receptor expressed in CHOK1 cell membranes; outline: as §1
[4] = (§3) Half life in dog liver microsomes; type: ADME, Canis lupus familiaris, microsome; details: liver microsomes
[5] = (§4) Half life in human liver microsomes; type: ADME, microsome; details: liver microsomes
[6] = biological target: Delta-type opioid receptor (Homo sapiens, UniProt P41143); test: Displacement of [3H]DPN from recombinant human delta opioid receptor expressed in CHOK1 cell membranes; outline: as §1
Liver [7] = test: as §2; type: ADME, microsome; details: microsomes
Liver [8] = test: as §3; type: ADME, Canis lupus familiaris, microsome; details: microsomes
Liver [9] = test: as §4; type: ADME, microsome; details: microsomes
Mu-type opioid receptor [10] = biological target: T1, Mu-type opioid receptor; test: Intrinsic activity at recombinant human mu opioid receptor expressed in CHOK1 cells by [35S]GTPgammaS binding assay relative to DAMGO; type: functional, cell-based
Outline: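 Membranes from CHO-K1 cells stably transfected with human recombinant μ-opioid receptor; agonist activity measured as [35S]-GTPγS binding. Maximum compound-evoked response minus basal, expressed as percentage of the maximum response evoked by DAMGO.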

T1 sequence (P35372 whole entry): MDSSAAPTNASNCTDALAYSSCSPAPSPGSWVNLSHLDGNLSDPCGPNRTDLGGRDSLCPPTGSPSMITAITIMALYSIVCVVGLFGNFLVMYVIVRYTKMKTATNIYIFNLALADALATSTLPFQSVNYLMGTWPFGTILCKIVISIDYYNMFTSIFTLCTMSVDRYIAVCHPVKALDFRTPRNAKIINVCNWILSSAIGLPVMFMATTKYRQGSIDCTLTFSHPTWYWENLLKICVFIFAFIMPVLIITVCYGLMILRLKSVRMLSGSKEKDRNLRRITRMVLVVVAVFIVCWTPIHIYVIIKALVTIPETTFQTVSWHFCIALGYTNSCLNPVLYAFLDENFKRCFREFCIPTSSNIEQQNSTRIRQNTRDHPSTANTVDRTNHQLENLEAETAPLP
Chain of Kappa-type opioid receptor (P41144 whole entry): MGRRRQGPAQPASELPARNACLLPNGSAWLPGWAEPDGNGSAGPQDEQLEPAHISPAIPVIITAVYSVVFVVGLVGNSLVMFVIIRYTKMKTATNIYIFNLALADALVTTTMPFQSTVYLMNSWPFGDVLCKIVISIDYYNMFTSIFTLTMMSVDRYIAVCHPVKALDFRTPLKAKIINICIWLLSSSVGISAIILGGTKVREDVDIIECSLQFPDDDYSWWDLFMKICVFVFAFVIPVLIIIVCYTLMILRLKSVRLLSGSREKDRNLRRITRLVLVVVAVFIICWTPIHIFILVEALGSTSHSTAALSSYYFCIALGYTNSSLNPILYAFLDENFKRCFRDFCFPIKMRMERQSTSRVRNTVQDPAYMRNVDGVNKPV
Chain of Delta-type opioid receptor (P41143 whole entry): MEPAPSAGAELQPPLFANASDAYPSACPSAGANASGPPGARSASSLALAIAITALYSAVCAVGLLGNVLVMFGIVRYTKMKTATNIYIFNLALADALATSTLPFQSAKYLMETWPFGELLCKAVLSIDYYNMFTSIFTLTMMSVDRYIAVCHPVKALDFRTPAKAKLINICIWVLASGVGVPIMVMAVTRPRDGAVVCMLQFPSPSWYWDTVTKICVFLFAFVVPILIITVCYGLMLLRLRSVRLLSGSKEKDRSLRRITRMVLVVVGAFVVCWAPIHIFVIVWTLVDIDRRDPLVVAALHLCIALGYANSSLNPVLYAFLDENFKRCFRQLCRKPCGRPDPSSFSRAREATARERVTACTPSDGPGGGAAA

SMILES | pKi (Mu-type opioid receptor [1]) | half-life [2] [min] | pKi [3] | half-life [4] [min] | half-life [5] [min] | pKi [6] | t1/2 (Liver [7]) [min] | t1/2 (Liver [8]) [min] | t1/2 (Liver [9]) [min] | Intrinsic activity (Mu-type opioid receptor [10]) [%]
CC(C)(C)c1ccc(CN2[C@@H]3CC[C@@H]2CC(c2cccc(C(N)=O)c2)C3)cc1 (relative stereo; 28a) | 10.00 | > 90 | 10.00 | > 90 | > 90 | 8.80 | – | – | – | –
NC(=O)c1cccc(C2C[C@H]3CC[C@H](C2)N3CCCc2ccccc2)c1 (relative stereo; 24b) [listing 1 of 2 here] | 7.80 | – | – | – | – | 6.70 | 11 | 18 | – | –
CCCCCCCN1[C@@H]2CC[C@@H]1CC(c1cccc(O)c1)C2 (relative stereo; 17b) | 7.70 | – | 7.60 | – | – | 6.60 | 2 | 9 | 2 | –
NC(=O)c1cccc(C2C[C@H]3CC[C@H](C2)N3CCCOc2ccccc2)c1 (relative stereo) | 9.70 | 2 | 9.10 | 7 | > 90 | 8.40 | – | – | – | –
CC(C)(C)c1ccc(CN2[C@@H]3CC[C@@H]2CC(c2cccc(C(N)=O)c2)C3)cc1 (relative stereo; 28b) | 8.00 | – | 7.50 | – | – | 6.70 | – | – | – | –
Oc1cccc(C2C[C@H]3CC[C@H](C2)N3CCCc2ccccc2)c1 (relative stereo; 12a) | 10.00 | 2 | 10.00 | 2 | 15 | 9.10 | – | – | – | –
Oc1cccc(C2C[C@H]3CC[C@H](C2)N3Cc2c(F)cccc2F)c1 (relative stereo; 18a) [listing 1 of 2 here] | 7.80 | 2 | 8.30 | 20 | – | 6.80 | – | – | 29 | –
NC(=O)c1cccc(C2C[C@H]3CC[C@H](C2)N3CCCCN2C(=O)c3ccccc3C2=O)c1 (relative stereo; 29b) | 7.50 | – | – | – | – | 6.70 | – | 11 | – | –
C[C@H]1CN(C[C@H](Cc2ccccc2)C(=O)NCC(=O)O)CC[C@@]1(C)c1cccc(O)c1 [ALVIMOPAN] | – | > 90 | 8.30 | > 90 | > 90 | 8.30 | – | – | – | -6
CC(C)(C)c1ccc(CN2[C@@H]3CC[C@@H]2CC(c2cccc(O)c2)C3)cc1 (relative stereo; 20b) | 8.70 | – | 8.50 | – | – | 7.50 | – | 7 | 67 | –
NC(=O)c1cccc(C2C[C@H]3CC[C@H](C2)N3CCCOc2ccccc2)c1 (stereo not given in full) | 8.20 | – | 7.50 | – | – | 7.00 | – | 6 | – | –
NC(=O)c1cccc(C2C[C@H]3CC[C@H](C2)N3CC(O)Cc2ccccc2)c1 (stereo in doubt; 31b) | 7.50 | – | 7.10 | – | – | 6.30 | 14 | 59 | – | –
CCCCCCCN1[C@@H]2CC[C@@H]1CC(c1cccc(O)c1)C2 (relative stereo; 17a) | 9.60 | 3 | 9.60 | – | – | 8.60 | – | 2 | 10 | –
NC(=O)c1cccc(C2C[C@H]3CC[C@H](C2)N3CCCCN2C(=O)c3ccccc3C2=O)c1 (relative stereo; 29a) | 8.80 | > 90 | 8.50 | 18 | > 90 | 7.10 | – | – | – | –
O=C(CN1[C@@H]2CC[C@@H]1CC(c1cccc(O)c1)C2)C1CCCCC1 (relative stereo; 22a) | 10.00 | 2 | 11.00 | 2 | 12 | 9.30 | – | – | – | –
O=C1c2ccccc2C(=O)N1CCCCN1[C@@H]2CC[C@@H]1CC(c1cccc(O)c1)C2 (relative stereo; 21b) | 7.40 | – | 7.10 | – | – | 6.10 | 21 | 12 | 38 | –
Oc1cccc(C2C[C@H]3CC[C@H](C2)N3CC(O)Cc2ccccc2)c1 (relative stereo; 23b) | 8.00 | – | 7.70 | – | – | 6.60 | – | – | > 90 | –
CCCCCCCN1[C@@H]2CC[C@@H]1CC(c1cccc(C(N)=O)c1)C2 (stereo not given in full) | 7.50 | – | – | – | – | 6.30 | 7 | 2 | 10 | –
O=C(CN1[C@@H]2CC[C@@H]1CC(c1cccc(O)c1)C2)C1CCCCC1 (relative stereo; 22b) | 8.70 | – | 9.10 | – | – | 7.70 | – | – | 13 | –

SMILES | pKi (Mu-type opioid receptor [1]) | half-life [2] [min] | pKi [3] | half-life [4] [min] | half-life [5] [min] | pKi [6] | t1/2 (Liver [7]) [min] | t1/2 (Liver [8]) [min] | t1/2 (Liver [9]) [min] | Intrinsic activity (Mu-type opioid receptor [10]) [%]
NC(=O)c1cccc(C2C[C@H]3CC[C@H](C2)N3Cc2c(F)cccc2F)c1 (relative stereo; 26b) | 5.90 | – | 6.40 | – | – | 5.30 | 74 | – | – | –
NC(=O)c1cccc(C2C[C@H]3CC[C@H](C2)N3CCCc2ccccc2)c1 (relative stereo; 24a) | 9.90 | – | 9.80 | – | > 90 | 8.90 | > 90 | > 90 | – | –
Oc1cccc(C2C[C@H]3CC[C@H](C2)N3Cc2c(F)cccc2F)c1 (relative stereo; 18b) | 6.20 | – | 6.90 | – | – | 5.60 | – | 13 | 75 | –
Oc1cccc(C2C[C@H]3CC[C@H](C2)N3CCCOc2ccccc2)c1 (relative stereo; 19b) | 8.50 | – | 7.70 | – | – | 7.20 | – | 2 | 20 | –
O=C1c2ccccc2C(=O)N1CCCCN1[C@@H]2CC[C@@H]1CC(c1cccc(O)c1)C2 (relative stereo; 21a) | 9.10 | 18 | 9.10 | 11 | 33 | 7.60 | – | – | – | –
CCCCCCCN1[C@@H]2CC[C@@H]1CC(c1cccc(C(N)=O)c1)C2 (relative stereo) [listing 1 of 2 here] | 9.40 | – | 9.40 | – | – | 8.50 | > 90 | 20 | 40 | –
NC(=O)c1cccc(C2C[C@H]3CC[C@H](C2)N3Cc2c(F)cccc2F)c1 (relative stereo; 26a) | 7.50 | – | 7.80 | > 90 | > 90 | 6.50 | 26 | – | – | –
CC(C)(C)c1ccc(CN2[C@@H]3CC[C@@H]2CC(c2cccc(O)c2)C3)cc1 (relative stereo; 20a) | 10.00 | 2 | 10.00 | 5 | – | 9.30 | – | – | 16 | –
Oc1cccc(C2C[C@H]3CC[C@H](C2)N3CC(O)Cc2ccccc2)c1 (relative stereo; 23a) | 9.60 | 2 | – | 2 | – | 8.20 | – | – | 32 | –
Oc1cccc(C2C[C@H]3CC[C@H](C2)N3CCCOc2ccccc2)c1 (relative stereo; 19a) | 10.00 | 2 | 9.60 | – | 25 | 8.80 | – | 9 | – | –
NC(=O)c1cccc(C2C[C@H]3CC[C@H](C2)N3CC(=O)C2CCCCC2)c1 (relative stereo; 30b) | 7.80 | – | 7.70 | – | – | 6.40 | 81 | 9 | – | –
Oc1cccc(C2C[C@H]3CC[C@H](C2)N3CCCc2ccccc2)c1 (relative stereo; 12b) | 8.30 | – | 8.10 | – | – | 7.20 | – | – | 27 | –
Oc1cccc(C2CC3CCC(C2)N3CCCc2ccccc2)c1 (mixture of isomers) | 9.80 | – | – | – | – | 8.90 | – | – | – | 22
C[N+]1(CC2CC2)CC[C@]23c4c5ccc(O)c4O[C@H]2C(=O)CC[C@@]3(O)[C@H]1C5 (stereo not given in full) [METHYLNALTREXONE] | 8.10 | > 90 | 7.70 | > 90 | > 90 | – | – | – | – | 24
NC(=O)c1cccc(C2C[C@H]3CC[C@H](C2)N3CC(=O)C2CCCCC2)c1 (relative stereo; 30a) | 9.80 | 70 | 10.00 | – | > 90 | 8.70 | – | 21 | – | –
CCCCCCCN1[C@@H]2CC[C@@H]1CC(c1cccc(C(N)=O)c1)C2 (relative stereo) [listing 2 of 2 here] | – | – | – | – | – | – | – | – | – | 28
Oc1cccc(C2C[C@H]3CC[C@H](C2)N3Cc2c(F)cccc2F)c1 (relative stereo; 18a) [listing 2 of 2 here] | – | – | – | – | – | – | – | – | – | 36
NC(=O)c1cccc(C2C[C@H]3CC[C@H](C2)N3CC(O)Cc2ccccc2)c1 (relative stereo) | 9.60 | – | 9.50 | > 90 | > 90 | 8.40 | 31 | – | – | –
NC(=O)c1cccc(C2C[C@H]3CC[C@H](C2)N3CCCc2ccccc2)c1 (relative stereo; 24b) [listing 2 of 2 here] | – | – | – | – | – | – | – | – | – | 48

From ChEMBL document CHEMBL4020770, “Discovery of N-substituted-endo-3-(8-aza-bicyclo[3.2.1]oct-3-yl)-phenol and -phenyl carboxamide series of μ-opioid receptor antagonists” (Bioorg Med Chem Lett, 2017)
